This experiment concerns the target T1, Uridine-cytidine kinase 2 (Homo sapiens, UniProt Q9BZX2).
T1 sequence (Q9BZX2 whole entry): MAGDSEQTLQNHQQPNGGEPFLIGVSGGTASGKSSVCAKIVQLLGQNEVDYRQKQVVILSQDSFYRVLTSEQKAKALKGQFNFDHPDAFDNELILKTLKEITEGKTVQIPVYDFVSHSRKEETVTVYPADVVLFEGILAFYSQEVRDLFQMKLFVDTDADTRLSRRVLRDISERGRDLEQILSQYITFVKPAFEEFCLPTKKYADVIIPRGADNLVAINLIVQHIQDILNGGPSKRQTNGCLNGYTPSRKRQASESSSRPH
Description: Inhibition of C-terminally His6-tagged human UCK2 expressed in Escherichia coli BL21(DE3) cells incubated for 15 mins before ATP addition and measured after 60 mins by ADP-Glo kinase assay. Summed up:
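His6-tagged UCK2 (C-terminal tag), purified by Ni-NTA then ion exchange; UCK2 phosphorylates uridine with ATP and ADP-Glo measures the ADP formed, after depleting leftover ATP, as luciferase luminescence. Run in 1536-well format with 0.5 mg/mL BSA, DMSO up to 3%. Primary screen at 33 μM with hit cut-off of 3 SD of the negative control. Confirmation used 8 half-log concentrations, 0.05–167 µM.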

Structures are written as SMILES.

As for `Cc1ccccc1NC(=O)CSCn1[nH]nc2c(=O)nc(Cc3ccc(F)cc3)nc1-2`, it took 137 µM to reach half-maximal inhibition (IC50).
